The source made the active and inactive calls. The calls are words filed in the database; no cut-off is given here. Numbered stars: 1 amine (or outer) side, 2 acyl side, 3 side chain; on linkers, the order of the positions; unused ones are H or OH. Square brackets hold non-standard residues; d marks the D form. Peptide text beside a SMILES is read from it. * marks the point of attachment. NH(1S,2S-2-CONH2-cPent) = NC(=O)[C@H]1CCC[C@@H]1N*; ACPC(1S,2S) = N[C@H]1CCC[C@@H]1C(=O)*; X1 = O=C([C@H]1CCC[C@@H]1N[*:1])[*:2]; X2 = O=C([C@H]1CNC[C@@H]1N[*:1])[*:2]; hArg = N=C(N)NCCCC[C@H](N)C(=O)O; Aib = CC(C)(N)C(=O)O
Assays:
Blood = assay: Drug level in CD1 mouse blood at 20 nmol/kg, sc measured up to 2 hrs; format: ADME, organism-based; conditions: in vivo
Procedure, shortened: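 Female CD1 mice, n = 5, 20 nmol/kg subcutaneously in citrate/NaCl/Tween-80 vehicle, pH 5.0. 2 μL serum from timed bleeds, mixed with CO2-independent medium, added to GP2.3 cells. Luminescence converted to peptide concentration via a standard curve.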

Mus musculus [1] = assay: In vivo induction of excessive bloodstream calcium concentration in CD1 mouse at 20 nmol/kg, sc after 2 hrs by Ca2+/pH analyzer; format: organism-based
Procedure, shortened: (§1)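 Female CD1 mice (9−12 weeks), n = 5, given 20 nmol/kg subcutaneously in 10 mM citrate/150 mM NaCl/0.05% Tween-80, pH 5.0. Tail vein blood taken before and at times after dosing. Ca2+ measured by Ca2+/pH analyzer. One-way ANOVA with Dunnett's test vs vehicle. Mean ± SEM.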

[2] = Half life in Sprague-Dawley rat kidney homogenates at 12 uM by HPLC-MS analysis; format: ADME, tissue-based
Procedure, shortened: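 Kidney homogenate (2.5 mg protein/mL, pH 7.4 Tris) spiked with peptide at 50 μg/mL (~12 μM), 37 °C, sampled 0−120 min. […] C18 UHPLC–Orbitrap MS quantified via y32 ion area ratio against calibration standards. Exponential decay fit, mean ± SD of two replicates.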

[3] = biological target: T1, Parathyroid hormone/parathyroid hormone-related peptide receptor (Homo sapiens) (UniProt Q03431); assay: Agonist activity at human PTH1 receptor expressed in human GP2.3 cells assessed as induction of cAMP at 0.1 to 100 nM preincubated with SIF for 10 mins followed by compound transfer to GP2.3 cells by luciferase reporter gene assay; format: functional, cell-based
T1 sequence (whole entry): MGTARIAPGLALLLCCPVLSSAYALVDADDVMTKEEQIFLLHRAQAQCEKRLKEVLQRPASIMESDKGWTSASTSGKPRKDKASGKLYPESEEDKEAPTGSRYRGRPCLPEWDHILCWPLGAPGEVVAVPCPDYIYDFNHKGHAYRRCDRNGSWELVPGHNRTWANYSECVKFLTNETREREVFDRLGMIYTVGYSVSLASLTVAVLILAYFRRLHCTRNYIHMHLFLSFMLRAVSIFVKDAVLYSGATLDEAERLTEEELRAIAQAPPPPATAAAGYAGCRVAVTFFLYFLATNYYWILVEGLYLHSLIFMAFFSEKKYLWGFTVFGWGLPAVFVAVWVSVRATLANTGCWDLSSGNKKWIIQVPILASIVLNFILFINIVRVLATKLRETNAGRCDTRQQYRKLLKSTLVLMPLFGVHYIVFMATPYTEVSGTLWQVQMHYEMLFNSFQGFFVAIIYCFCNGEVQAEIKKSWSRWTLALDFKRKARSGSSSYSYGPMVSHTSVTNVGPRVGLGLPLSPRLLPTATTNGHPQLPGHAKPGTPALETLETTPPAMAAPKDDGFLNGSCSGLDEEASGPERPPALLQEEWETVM
Procedure, shortened: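 Simulated intestinal fluid containing pancreatin, pH 6.8, prepared fresh and kept at 37 °C. Peptide incubated in it as for gastric fluid. Quenched 1:1 with 50% acetonitrile/1% TFA. Quenched samples serially diluted in CO2-independent medium and applied to luciferin-preloaded GP2.3 cells at 100−0.1 nM final. Luminescence read. Two technical replicates.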

[4] = biological target: T1, Parathyroid hormone/parathyroid hormone-related peptide receptor (Homo sapiens); assay: Agonist activity at human PTH1 receptor expressed in human GP2.3 cells assessed as induction of cAMP at 0.1 to 100 nM preincubated with SGF for 4 hrs followed by compound transfer to GP2.3 cells by luciferase reporter gene assay; format: functional, cell-based
Procedure, shortened: (§2)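 Peptide at 200 μM (from 1 mM stock in 10 mM acetic acid) incubated at 37 °C in fresh SGF (NaCl, porcine pepsin, HCl, pH ~1.2). Quenched by 10× PBS to neutral pH (40 μM). Duplicate reactions. Intact peptide measured by RP-HPLC peak area. For bioactivity, samples diluted into CO2-independent medium and added to luciferin-loaded GP2.3 cells at 100 nM−0.1 nM final.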

[5] = biological target: T1, Parathyroid hormone/parathyroid hormone-related peptide receptor (Homo sapiens); assay: Agonist activity at human PTH1 receptor expressed in human GP2.3 cells assessed as induction of cAMP at 0.1 to 100 nM preincubated with protease activity quenched SGF up to 4 hrs followed by compound transfer to GP2.3 cells by luciferase reporter gene assay; format: functional, cell-based
Procedure, shortened: (§3)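 Control samples: simulated gastric fluid neutralized with 10× PBS, or intestinal fluid mixed with acetonitrile/TFA quench solution, before adding peptide. Gastric controls held up to 4 h. Then diluted and tested on luciferin-loaded GP2.3 cells at 100−0.1 nM final, alongside freshly prepared peptide.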

Mus musculus [6] = assay: In vivo induction of excessive bloodstream calcium concentration in CD1 mouse at 20 nmol/kg, sc up to 2 hrs by Ca2+/pH analyzer; format: organism-based; procedure, shortened: as §1
[7] = biological target: T1, Parathyroid hormone/parathyroid hormone-related peptide receptor (Homo sapiens); assay: Agonist activity at human PTH1 receptor expressed in human GP2.3 cells assessed as induction of cAMP at 12 uM preincubated with Sprague-Dawley rat kidney homogenates for 60 mins followed by compound transfer to GP2.3 cells measured after 12 to 20 mins by luciferase reporter gene assay; format: functional, cell-based
Procedure, shortened: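 Female Sprague-Dawley rat kidney homogenate (50 mM Tris-HCl pH 7.4, 2000g supernatant). 1 mM peptide stock diluted 1:85 (~12 μM), incubated at indicated times. Quenched 1:1 with acetonitrile/TFA solution, diluted to 1000−1 nM, and added 1:10 to GP2.3 cells preincubated 30 min with 0.5 mM D-luciferin. Sigmoidal variable-slope fit. Two replicates.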

[8] = biological target: T2, Parathyroid hormone/parathyroid hormone-related peptide receptor (Homo sapiens, UniProt Q03431); assay: Agonist activity at human PTH1 receptor expressed in human GP2.3 cells assessed as induction of cAMP after 12 to 20 mins by luciferase reporter gene assay; format: functional, cell-based; conditions: read-out: EC50
T2 sequence (Q03431 whole entry): T1 sequence (whole entry)

pepsin = assay: Stability in simulated gastric fluid assessed as pig pepsin-mediated proteolysis by measuring half life at 40 uM by RP-HPLC analysis; format: ADME, Sus scrofa; conditions: simulated gastric fluid with pig pepsin; procedure, shortened: as §2
[9] = biological target: T1, Parathyroid hormone/parathyroid hormone-related peptide receptor (Homo sapiens); assay: Agonist activity at human PTH1 receptor expressed in human GP2.3 cells assessed as induction of cAMP at 0.1 to 100 nM preincubated with protease activity quenched SIF followed by compound transfer to GP2.3 cells by luciferase reporter gene assay; format: functional, cell-based; procedure, shortened: as §3
[10] = biological target: T1, Parathyroid hormone/parathyroid hormone-related peptide receptor (Homo sapiens); assay: Agonist activity at human PTH1 receptor expressed in human GP2.3 cells assessed as induction of cAMP after 12 to 20 mins by luciferase reporter gene assay relative to PTH(1 to 34 residues)-NH2; format: functional, cell-based
[11] = biological target: T1, Parathyroid hormone/parathyroid hormone-related peptide receptor (Homo sapiens); assay: Displacement of [125I]-PTH(1 to 34 residues) from R0 state of human PTHR1 expressed in African green monkey COS7 cell membranes incubated for >1 hr in presence of GTPgammaS by gamma radiation method
[12] = Drug metabolism in Sprague-Dawley rat kidney homogenates assessed as protease-mediated metabolite formation at 12 uM after 4 hrs by MALDI-TOF-MS analysis; format: ADME, tissue-based; conditions: tissue homogenate
Procedure, shortened: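 Perfused female Sprague-Dawley kidney homogenate in 50 mM Tris-HCl pH 7.4, diluted to 2.5 mg protein/mL. Peptide spiked at 50 μg/mL (~12 μM) and incubated at 37 °C. Timed samples quenched with equal volume 1% TFA, centrifuged, dried, reconstituted in 0.1% formic acid, mixed with DHB matrix. Fragments identified by MALDI-TOF MS.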

Drug uptake (Blood): Not Active
half-life at 12 µM [2]: 0.517 h
Activity [3]: Active
Activity [4]: Active
Activity [5]: Active
Activity [7]: Active
EC50 [8]: 0.48 to 0.78 nM
half-life at 40 µM (pepsin): 4 h
Activity [9]: Active
fold change (FC) [10]: 7.1 to 9.5
inhibition [11]: Active
Drug metabolism [12]: Metabolite_Notdetected
Compound: CSCC[C@H](NC(=O)[C@H]1CCC[C@@H]1NC(=O)[C@H](CCC(N)=O)NC(=O)[C@H]1CCC[C@@H]1NC(=O)[C@H](CCC(=O)O)NC(=O)C(C)(C)NC(=O)[C@@H](NC(=O)[C@H]1CCC[C@@H]1N)C(C)C)C(=O)N[C@@H](Cc1cnc[nH]1)C(=O)N[C@@H](CCC(N)=O)C(=O)N[C@@H](CCCCNC(=N)N)C(=O)N[C@@H](C)C(=O)N[C@@H](CCCCN)C(=O)N[C@H]1CCC[C@@H]1C(=O)N[C@@H](CC(C)C)C(=O)N[C@@H](CC(N)=O)C(=O)N[C@@H](CO)C(=O)N[C@H]1CCC[C@@H]1C(=O)N[C@@H](CCCNC(=N)N)C(=O)N[C@@H](CCCNC(=N)N)C(=O)N[C@H](C(=O)N[C@H]1CNC[C@@H]1C(=O)N[C@@H](Cc1c[nH]c2ccccc12)C(=O)N[C@@H](CC(C)C)C(=O)N[C@@H](CCCNC(=N)N)C(=O)N[C@H]1CNC[C@@H]1C(=O)N[C@@H](CCCCN)C(=O)N[C@@H](CC(C)C)C(=O)N[C@@H](CCC(N)=O)C(=O)N[C@H]1CCC[C@@H]1C(=O)N[C@H](C(=O)N[C@@H](Cc1cnc[nH]1)C(=O)N[C@@H](CC(N)=O)C(=O)N[C@H]1CCC[C@@H]1C(N)=O)C(C)C)C(C)C ({ACPC(1S,2S)}-V[Aib]E[X1]Q[X1]MHQ[hArg]AK[X1]LNS[X1]RRV[X2]WLR[X2]KLQ[X1]VHN-{NH(1S,2S-2-CONH2-cPent)})
Activity (Mus musculus [1]): Non-Toxic
Activity (Mus musculus [6]): Toxic

From ChEMBL document CHEMBL4024754, “Development of Potent, Protease-Resistant Agonists of the Parathyroid Hormone Receptor with Broad β Residue Distribution” (J Med Chem, 2017)
